# Source: ChEMBL document CHEMBL4382240, “Discovery of novel 2,5-dihydroxyterephthalamide derivatives as multifunctional agents for the treatment of Alzheimer's disease” (Bioorg Med Chem, 2018)
# pIC50: −log10 of the molar value.
# How the values were obtained:
# [1] = Anti-inflammatory activity in […] cells assessed as inhibition of LPS-stimulated NO release at 10 uM preincubated for 30 mins followed by LPS stimulation and measured after 24 hrs by Griess reagent based assay relative to control; format: functional; conditions: BV-2
# Procedure, shortened: (§1)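 BV-2 cells cultured 24 h in DMEM (10% FBS, glutamine, pyruvate, pen/strep) at 37 °C, 5% CO2. Compound (DMSO stock diluted in PBS) added 30 min before LPS (1.0 µg/mL), then 24 h. Nitrite in supernatant measured by Griess reagent for 10 min at room temperature, A540, against a NaNO2 standard curve. Triplicate wells; mean ± SD of three independent experiments.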
# [2] = Anti-inflammatory activity in […] cells assessed as inhibition of LPS-stimulated TNFalpha release at 10 uM preincubated for 30 mins followed by LPS stimulation and measured after 24 hrs by ELISA relative to control; format: functional; conditions: BV-2
# Procedure, shortened: (§2)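 Confluent BV-2 cells in DMEM preincubated 30 min with compound, tested over 0.5–10 µM, then stimulated with LPS (1.0 µg/mL) for 24 h. Released TNF-α measured by ELISA following kit instructions. Triplicate wells; mean ± SD of three independent experiments.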
# [3] = Anti-inflammatory activity in […] cells assessed as inhibition of LPS-stimulated TNFalpha release at 2.5 uM preincubated for 30 mins followed by LPS stimulation and measured after 24 hrs by ELISA relative to control; format: functional; conditions: BV-2; procedure, shortened: as §2
# [4] = Cytotoxicity against […] cells assessed as decrease in cell viability up to 10 uM measured after 24 hrs by MTT assay; format: cell-based
# Procedure, shortened: (§3)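 BV-2 cells grown 24 h, then treated with compound (0.5, 2.5, 10.0 µM) for 30 min, with or without LPS (1.0 µg/mL), for a further 24 h. MTT (5 mg/mL) added for 4 h, formazan dissolved in DMSO, A490 read. Viability given as percent of untreated cells. Triplicate wells; three independent experiments.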
# [5] = Cytotoxicity against […] cells assessed as decrease in cell viability up to 10 uM preincubated for 30 mins followed by LPS stimulation and measured after 24 hrs by MTT assay; format: cell-based; procedure, shortened: as §3
# [6] = Anti-inflammatory activity in […] cells assessed as inhibition of LPS-stimulated NO release at 2.5 uM preincubated for 30 mins followed by LPS stimulation and measured after 24 hrs by Griess reagent based assay relative to control; format: functional; conditions: BV-2; procedure, shortened: as §1
# [7] = target: T1, Amyloid-beta precursor protein (Homo sapiens, UniProt P05067); assay: Disaggregation of self-induced preformed fibrils of human amyloid beta (1 to 42) at 25 uM after 24 hrs by Thioflavin T based fluorometric assay relative to control
# Procedure, shortened: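 Aβ1-42 diluted in HEPES buffer (20 mM, pH 6.6, 150 mM NaCl) and pre-aggregated 24 h at 37 °C. Compound (25 µM) then added for another 24 h at 37 °C on a sealed plate. Remaining fibrils read by ThT fluorescence in glycine-NaOH, pH 8.5. Triplicate; three independent experiments.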
# [8] = target: T1, Amyloid-beta precursor protein; assay: Inhibition of human amyloid beta (1 to 42) self-induced aggregation after 24 hrs by Thioflavin T based fluorometric assay
# Procedure, shortened: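 Self-induced Aβ1-42 aggregation (25 µM peptide) in phosphate buffer, pH 7.4, for 24 h at 37 °C with varying compound concentrations. Aggregation read by ThT fluorescence (5 µM ThT, glycine-NaOH pH 8.5).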
# [9] = Antioxidant activity assessed as trolox equivalent of APPH-induced radical scavenging activity at 5 uM preincubated for 15 mins followed by AAPH addition measured every minute for 90 mins by ORAC fluorescein assay; format: functional
# Procedure, shortened: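 ORAC-FL in 75 mM phosphate buffer, pH 7.4. Fluorescein (150 nM final) and sample (tested at 1–10 µM) incubated 15 min at 37 °C. AAPH (12 mM final) then added, and fluorescence (ex 485/em 535 nm) read every minute for 90 min. Trolox standard 1–8 µM; result expressed as µM Trolox equivalent per µM compound. Duplicate wells; three independent experiments.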
# [10] = Disaggregation of Cu2+ induced preformed fibrils of human amyloid beta (1 to 42) at 25 uM after 24 hrs by Thioflavin T based fluorometric assay relative to control
# Procedure, shortened: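 Aβ1-42 (25 µM) with Cu2+ (25 µM) in HEPES buffer pre-aggregated 24 h at 37 °C. Compound (25 µM) then added for a further 24 h at 37 °C. Fibril content measured by ThT fluorescence (glycine-NaOH, pH 8.5). Triplicate; three independent experiments.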
# [11] = Inhibition of Cu2+ induced human amyloid beta (1 to 42) aggregation at 25 uM after 24 hrs by Thioflavin T based fluorometric assay relative to control
# Procedure, shortened: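 Aβ1-42 (25 µM) and Cu2+ (25 µM) in HEPES buffer (20 mM, pH 6.6, 150 mM NaCl), with or without compound (25 µM final), incubated 24 h at 37 °C. ThT (5 µM) in glycine-NaOH, pH 8.5, added and fluorescence read. Triplicate; three independent experiments.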
# Acetylcholinesterase [12] = target: Acetylcholinesterase (Electrophorus electricus, UniProt O42275); assay: Inhibition of electric eel AChE using acetylthiocholine iodide as substrate after 15 mins by Ellman's method
# Butyrylcholinesterase = Butyrylcholinesterase (Rattus norvegicus, UniProt Q9JKC1); assay: Inhibition of rat serum BuChE using butyrylthiocholine iodide as substrate after 15 mins by Ellman's method; format: ADME
# Acetylcholinesterase [13] = target: T2, Acetylcholinesterase (Rattus norvegicus, UniProt P37136); assay: Inhibition of rat cortex AChE using acetylthiocholine iodide as substrate after 15 mins by Ellman's method
# T2 sequence (P37136 whole entry): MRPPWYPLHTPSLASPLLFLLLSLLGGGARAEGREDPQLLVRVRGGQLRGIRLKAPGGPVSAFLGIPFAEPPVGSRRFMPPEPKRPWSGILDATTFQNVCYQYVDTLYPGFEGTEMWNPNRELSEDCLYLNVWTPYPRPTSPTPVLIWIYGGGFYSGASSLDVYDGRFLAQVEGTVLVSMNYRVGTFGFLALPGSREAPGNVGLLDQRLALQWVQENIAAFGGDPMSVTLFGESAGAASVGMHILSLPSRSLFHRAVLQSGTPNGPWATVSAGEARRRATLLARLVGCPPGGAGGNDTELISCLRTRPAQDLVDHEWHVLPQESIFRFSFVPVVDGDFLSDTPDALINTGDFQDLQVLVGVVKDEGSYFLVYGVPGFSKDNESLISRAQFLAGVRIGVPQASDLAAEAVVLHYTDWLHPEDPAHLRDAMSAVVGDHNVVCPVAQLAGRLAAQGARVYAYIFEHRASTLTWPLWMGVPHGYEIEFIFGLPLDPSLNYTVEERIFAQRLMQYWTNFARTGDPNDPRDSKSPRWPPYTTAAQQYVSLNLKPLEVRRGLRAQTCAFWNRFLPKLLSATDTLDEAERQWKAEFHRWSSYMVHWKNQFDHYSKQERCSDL
# [14] = target: T1, Amyloid-beta precursor protein; assay: Inhibition of human amyloid beta (1 to 42) self-induced aggregation at 25 uM after 24 hrs by Thioflavin T based fluorometric assay relative to control
# Procedure, shortened: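 Aβ1-42 (25 µM final) incubated with compound (25 µM final) in 50 mM phosphate buffer, pH 7.4, for 24 h at 37 °C under a sealing film. ThT (5 µM) in 50 mM glycine-NaOH, pH 8.5, then added and fluorescence measured. Triplicate; mean ± SD of three independent experiments.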
# Sequence of Butyrylcholinesterase (Q9JKC1 whole entry): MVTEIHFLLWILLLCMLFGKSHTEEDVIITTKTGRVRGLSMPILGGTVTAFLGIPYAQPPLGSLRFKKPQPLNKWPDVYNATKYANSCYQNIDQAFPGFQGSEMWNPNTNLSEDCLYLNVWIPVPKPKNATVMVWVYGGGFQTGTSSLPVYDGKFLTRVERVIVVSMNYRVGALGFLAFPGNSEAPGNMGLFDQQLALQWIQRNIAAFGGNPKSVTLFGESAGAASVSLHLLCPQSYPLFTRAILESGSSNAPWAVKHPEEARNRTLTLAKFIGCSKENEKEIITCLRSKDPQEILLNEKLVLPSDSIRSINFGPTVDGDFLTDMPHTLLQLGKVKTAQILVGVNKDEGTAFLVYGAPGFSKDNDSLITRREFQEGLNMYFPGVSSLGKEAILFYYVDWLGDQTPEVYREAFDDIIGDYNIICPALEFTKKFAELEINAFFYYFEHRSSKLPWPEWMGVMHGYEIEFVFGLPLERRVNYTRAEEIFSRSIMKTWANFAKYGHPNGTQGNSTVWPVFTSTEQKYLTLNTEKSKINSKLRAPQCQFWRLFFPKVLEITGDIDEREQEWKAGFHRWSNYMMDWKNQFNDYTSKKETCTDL
# Sequence of Acetylcholinesterase (Electrophorus electricus, UniProt O42275) (O42275 whole entry): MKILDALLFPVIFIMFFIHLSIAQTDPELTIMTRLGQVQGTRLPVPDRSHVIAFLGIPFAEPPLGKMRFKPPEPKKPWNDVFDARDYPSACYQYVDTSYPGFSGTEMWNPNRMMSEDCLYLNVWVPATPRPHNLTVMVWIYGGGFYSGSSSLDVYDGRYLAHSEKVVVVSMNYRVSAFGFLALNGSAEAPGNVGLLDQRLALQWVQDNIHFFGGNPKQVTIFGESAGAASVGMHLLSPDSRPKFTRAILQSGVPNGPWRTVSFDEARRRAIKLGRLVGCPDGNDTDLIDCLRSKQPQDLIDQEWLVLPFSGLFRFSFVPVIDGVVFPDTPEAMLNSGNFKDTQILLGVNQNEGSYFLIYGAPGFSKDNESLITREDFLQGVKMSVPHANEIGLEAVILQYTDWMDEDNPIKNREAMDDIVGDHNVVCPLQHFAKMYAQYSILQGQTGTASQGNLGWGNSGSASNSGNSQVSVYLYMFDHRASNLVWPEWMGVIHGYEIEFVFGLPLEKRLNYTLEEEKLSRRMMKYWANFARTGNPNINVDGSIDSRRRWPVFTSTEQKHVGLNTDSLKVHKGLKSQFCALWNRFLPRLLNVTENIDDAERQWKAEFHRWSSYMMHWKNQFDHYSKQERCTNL
# T1 sequence (P05067 whole entry): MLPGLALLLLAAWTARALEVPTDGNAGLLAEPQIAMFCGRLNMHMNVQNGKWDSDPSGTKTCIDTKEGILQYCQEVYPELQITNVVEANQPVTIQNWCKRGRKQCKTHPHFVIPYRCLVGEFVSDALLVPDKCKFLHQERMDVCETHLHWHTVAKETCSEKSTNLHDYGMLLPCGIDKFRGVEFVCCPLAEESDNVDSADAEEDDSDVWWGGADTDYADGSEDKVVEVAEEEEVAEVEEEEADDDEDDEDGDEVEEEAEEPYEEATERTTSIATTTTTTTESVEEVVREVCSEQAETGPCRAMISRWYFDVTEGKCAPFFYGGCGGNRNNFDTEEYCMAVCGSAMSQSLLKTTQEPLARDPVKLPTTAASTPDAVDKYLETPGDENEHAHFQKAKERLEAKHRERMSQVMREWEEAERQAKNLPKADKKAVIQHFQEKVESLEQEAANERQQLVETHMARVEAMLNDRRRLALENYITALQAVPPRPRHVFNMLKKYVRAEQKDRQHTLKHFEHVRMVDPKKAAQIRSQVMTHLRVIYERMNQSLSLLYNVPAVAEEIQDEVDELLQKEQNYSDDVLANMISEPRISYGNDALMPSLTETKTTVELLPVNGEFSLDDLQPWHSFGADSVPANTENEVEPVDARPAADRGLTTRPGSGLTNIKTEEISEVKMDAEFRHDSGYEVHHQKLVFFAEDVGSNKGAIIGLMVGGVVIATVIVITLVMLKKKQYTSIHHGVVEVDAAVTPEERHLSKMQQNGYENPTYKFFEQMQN
Structure (SMILES),inhibition at 10 µM [1] [%],inhibition at 10 µM [2] [%],inhibition at 2.5 µM [3] [%],Activity [4],Activity [5],inhibition at 2.5 µM [6] [%],Activity [7] [%],pIC50 [8],Activity [9] [equiv],Activity [10] [%],inhibition [11] [%],pIC50 (Acetylcholinesterase [12]),pIC50 (Butyrylcholinesterase),pIC50 (Acetylcholinesterase [13]),inhibition [14] [%]
CC(C(=O)O)c1ccc(-c2ccccc2)c(F)c1 (configuration not stated) [FLURBIPROFEN],23,30.3,9.6,Non-Toxic,Non-Toxic,11.8,,,,,,,,,
CCN(CCCNC(=O)c1cc(O)c(C(=O)NCCCN(CC)Cc2ccccc2)cc1O)Cc1ccccc1,,,,,,,62.7,5.38,0.95,70.6,57.6,4.57,< 4.00,5.11,81
CCN(CCCCNC(=O)c1cc(O)c(C(=O)NCCCCN(CC)Cc2ccccc2)cc1O)Cc1ccccc1,,,,,,,81.1,5.41,0.93,80,84.1,4.85,< 4.00,5.39,88
COc1ccccc1CN(C)CCCNC(=O)c1cc(O)c(C(=O)NCCCN(C)Cc2ccccc2OC)cc1O,,,,,,,70.1,5.44,1.37,73.5,70.4,4.40,4.76,5.04,93.5
CCN(CCCCNC(=O)c1cc(O)c(C(=O)NCCCCN(CC)Cc2ccccc2N(C)C)cc1O)Cc1ccccc1N(C)C,,,,,,,64.4,5.43,1.16,83.3,69.4,4.97,< 4.00,5.38,99.7
COc1cc(/C=C/C(=O)CC(=O)/C=C/c2ccc(O)c(OC)c2)ccc1O,,,,,,,,,,54.7,66,,,,
CN(CCCNC(=O)c1cc(O)c(C(=O)NCCCN(C)Cc2ccccc2)cc1O)Cc1ccccc1,,,,,,,68.5,5.40,1.21,71.3,81.2,4.85,< 4.00,4.95,85
CCN(CCCCNC(=O)c1cc(O)c(C(=O)NCCCCN(CC)Cc2ccc(N(C)C)cc2)cc1O)Cc1ccc(N(C)C)cc1,,,,,,,60.4,5.50,3.23,84.7,82.5,4.32,< 4.00,4.56,99.9
